# Laboratory results reported in ChEMBL document CHEMBL2407018, “Luteolin suppresses the differentiation of THP-1 cells through the Inhibition of NOX2 mRNA expression and the membrane translocation of p47phox” (J Nat Prod, 2013).
# The source made the active and inactive calls. The rule behind the calls is not given here.
# Tests used:
# [1] = target: T1, NADPH oxidase 2 (Homo sapiens) (UniProt P04839); assay: Inhibition of NOX2 in human THP1 cells assessed as suppression of TPA-induced cell adhesion at 20 uM incubated for 1 hr prior to TPA challenge measured after 24 hrs by microscopic analysis; type: cell-based; conditions: THP-1
# T1 sequence (whole entry): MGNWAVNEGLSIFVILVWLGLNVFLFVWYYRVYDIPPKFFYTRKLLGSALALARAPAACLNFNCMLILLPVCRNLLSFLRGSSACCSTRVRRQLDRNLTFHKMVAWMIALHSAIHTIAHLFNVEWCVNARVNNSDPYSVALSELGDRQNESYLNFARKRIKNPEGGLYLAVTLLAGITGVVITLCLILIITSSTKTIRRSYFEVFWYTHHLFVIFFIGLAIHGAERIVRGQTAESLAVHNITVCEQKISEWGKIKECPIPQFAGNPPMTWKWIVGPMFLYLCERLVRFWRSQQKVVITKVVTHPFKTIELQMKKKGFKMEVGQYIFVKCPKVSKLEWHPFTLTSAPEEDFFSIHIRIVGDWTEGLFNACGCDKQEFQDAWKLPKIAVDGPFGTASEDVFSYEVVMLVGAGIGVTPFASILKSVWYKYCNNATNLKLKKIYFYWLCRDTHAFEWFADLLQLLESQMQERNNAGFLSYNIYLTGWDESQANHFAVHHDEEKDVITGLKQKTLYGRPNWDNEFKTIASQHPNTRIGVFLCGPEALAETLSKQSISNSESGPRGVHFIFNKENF
# Summary of the method: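 THP-1 cells at 2 × 10^6 per 3.5 cm dish in RPMI1640 with 10% FCS. Exposed to compound for 1 h, then to 100 nM TPA for 24 h. Dishes washed three times with PBS and the remaining adherent cells inspected by microscope.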
# [2] = target: T1, NADPH oxidase 2 (Homo sapiens); assay: Inhibition of NOX2 in human THP1 cells assessed as downregulation of TPA-induced CD36 mRNA expression at 20 uM incubated for 1 hr prior to TPA challenge measured after 24 hrs by RT-PCR analysis; type: cell-based; conditions: THP-1
# Summary of the method: (§1)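 THP-1 cells grown in RPMI1640 with 10% heat-inactivated FCS and penicillin/streptomycin at 37 °C, 5% CO2. Seeded at 2 × 10^6 cells per 3.5 cm dish. Compound added 1 h before 100 nM TPA for 24 h. Cells scraped, washed in cold PBS, lysed in TRIzol for total RNA. Transcripts measured by RT-PCR and normalized to 18s rRNA.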
# [3] = target: T1, NADPH oxidase 2 (Homo sapiens); assay: Inhibition of NOX2 in human THP1 cells assessed as downregulation of TPA-induced CD14 mRNA expression at 20 uM incubated for 1 hr prior to TPA challenge measured after 24 hrs by RT-PCR analysis; type: cell-based; conditions: THP-1; summary of the method: as §1
# [4] = target: T1, NADPH oxidase 2 (Homo sapiens); assay: Inhibition of NOX2 in human THP1 cells assessed as downregulation of TPA-induced CD11b mRNA expression at 20 uM incubated for 1 hr prior to TPA challenge measured after 24 hrs by RT-PCR analysis; type: cell-based; conditions: THP-1; summary of the method: as §1
# [5] = target: T1, NADPH oxidase 2 (Homo sapiens); assay: Inhibition of NOX2 in human THP1 cells assessed as suppression of TPA-induced membrane translocation of p47phox at 20 uM incubated for 1 hr prior to TPA challenge measured after 12 hrs by Western blot analysis; type: cell-based; conditions: THP-1
# Summary of the method: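 Cells pretreated 1 h, then 100 nM TPA for 12 h. Lysed in digitonin buffer B (pH 7.5); after 12000g for 15 min the pellet was solubilized in buffer B with 1% Triton X-100 to give the membrane fraction. 20 μg protein run on 12% SDS-PAGE, blotted for p47phox.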
# THP-1 [6] = assay: Downregulation of TPA-induced NOX2 mRNA expression in human THP1 cells at 20 uM incubated for 1 hr prior to TPA challenge measured after 24 hrs by RT-PCR analysis; type: functional, cell-based
# Summary of the method: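 THP-1 cells in RPMI1640 with 10% FCS, 2 × 10^6 cells per 3.5 cm dish, pretreated 1 h, then 100 nM TPA for 24 h. Total RNA extracted in TRIzol, NOX2 measured by RT-PCR and normalized to 18s rRNA.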
# [7] = target: T1, NADPH oxidase 2 (Homo sapiens); assay: Inhibition of NOX2 in human THP1 cells assessed as suppression of TPA-induced intracellular ROS accumulation at 20 uM incubated for 1 hr prior to TPA challenge measured after 24 hrs by flow cytometric analysis; type: cell-based; conditions: THP-1
# Summary of the method: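 THP-1 cells pretreated 1 h, then 100 nM TPA for 24 h. Cells scraped, stained 20 min with 10 μM carboxy-H2DCFDA in PBS with […] in a 5% CO2 incubator, and washed three times in ice-cold PBS. DCF fluorescence read by flow cytometry.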
# THP-1 [8] = assay: Inhibition of TPA-induced MEK/ERK phosphorylation in human THP1 cells at 20 uM incubated for 1 hr prior to TPA challenge measured after 15 mins by Western blot analysis; type: cell-based
# Summary of the method: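 THP-1 cells pretreated 1 h, then 100 nM TPA for 15 min. Lysed in buffer A (Tris pH 7.4 with phosphatase inhibitors, 1% Triton X-100). 20 μg protein run on 12% SDS-PAGE and PVDF, probed for phospho- and total MEK and ERK (1:1000) with biotin secondary and ABC detection.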
# [9] = target: T1, NADPH oxidase 2 (Homo sapiens); assay: Inhibition of NOX2 in human THP1 cells assessed as downregulation of TPA-induced CD36 mRNA expression at 0.2 to 2 uM incubated for 1 hr prior to TPA challenge measured after 24 hrs by RT-PCR analysis; type: cell-based; conditions: THP-1
# Summary of the method: (§2)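 THP-1 cells, 2 × 10^6 per 3.5 cm dish, pretreated 1 h with 0.2, 2 or 20 μM, then 100 nM TPA for 24 h. Cells scraped and washed in cold PBS, TRIzol RNA extracted. CD11b, CD14 and CD36 transcripts measured by RT-PCR and normalized to 18s rRNA.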
# [10] = target: T1, NADPH oxidase 2 (Homo sapiens); assay: Inhibition of NOX2 in human THP1 cells assessed as downregulation of TPA-induced CD14 mRNA expression at 0.2 to 2 uM incubated for 1 hr prior to TPA challenge measured after 24 hrs by RT-PCR analysis; type: cell-based; conditions: THP-1; summary of the method: as §2
# [11] = target: T1, NADPH oxidase 2 (Homo sapiens); assay: Inhibition of NOX2 in human THP1 cells assessed as downregulation of TPA-induced CD11b mRNA expression at 0.2 to 2 uM incubated for 1 hr prior to TPA challenge measured after 24 hrs by RT-PCR analysis; type: cell-based; conditions: THP-1; summary of the method: as §2
Structure (SMILES),inhibition [1],inhibition [2],inhibition [3],inhibition [4],inhibition [5],Activity (THP-1 [6]),inhibition [7],inhibition (THP-1 [8]),inhibition [9],inhibition [10],inhibition [11]
O=c1cc(-c2ccccc2)oc2cc(O)cc(O)c12,Active,Active,Active,Active,–,–,–,–,–,–,–
O=c1cc(-c2ccc(O)c(O)c2)oc2cc(O)cc(O)c12,Active,Active,Active,Active,Active,Active,Active,inactive,inactive,inactive,inactive
O=c1cc(-c2cc(O)c(O)c(O)c2)oc2cc(O)cc(O)c12,inactive,inactive,inactive,inactive,inactive,inactive,–,–,–,–,–
O=c1cc(-c2ccc(O)cc2)oc2cc(O)cc(O)c12,Active,Active,Active,Active,–,–,–,–,–,–,–
